Laboratory results published in ChEMBL document CHEMBL5321273, “Bicyclic Peptide Library Screening for the Identification of Gαi Protein Modulators” (J Med Chem, 2023).
pIC50, pKd: −log10 of the molar value. One block for each compound: values may come before it. Activity calls are given as the source filed them. The rule behind the calls is not given here.

Legend:
NG108-15 [1] = assay: Modulation of Galphai in DADLE/forskolin-stimulated NG108-15 cell membrane expressing human beta2-AR co-expressing […] receptor assessed as decrease in cAMP level at 10 uM relative to control; type: cell membranes; parameters: scale not given: the % may be the effect or the level left
Procedure, shortened: (§1)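 Cell-free AC assay on membranes from NG108–15 hybrid cells stably expressing human β2-AR; peptides 10 μM; cAMP production stimulated with Fsk or Fsk + DADLE; read by ELISA; values as percent of untreated control; n = 3, SD.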

HeLa [2] = assay: Cytotoxicity against human HeLa cells assessed as reduction in cell viability upto 80 uM incubated for overnight by MTT assay; type: toxicity, cell-based
HeLa [3] = assay: Modulation of Galphai in forskolin-stimulated human HeLa cells assessed as adenylyl cyclase mediated increase in cAMP level at 2.5 uM incubated for 30 mins by BRET analysis relative to control; type: cell-based
Procedure, shortened: (§2)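 HeLa cells in DMEM/10% FBS transfected with Gαi(C351I) or pcDNA plus modified CAMYEL cAMP BRET sensor; replated 40K/well; peptide (10, 5, 2.5 μM final, assay buffer pH 8.0) 30 min RT; 100 μM IBMX + 10 μM CTZ added, luminescence 7 min; then Fsk, BRET 15 min; AUC normalized to no-peptide; triplicates.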

NG108-15 [4] = assay: Modulation of Galphai in forskolin/DADLE-stimulated NG108-15 cell membrane expressing human beta2-AR co-expressing mu-opioid receptor assessed as increase in cAMP level at 10 uM relative to control; type: cell membranes; procedure, shortened: as §1
[5] = molecular target: T1, Guanine nucleotide-binding protein G(i) subunit alpha-1 (Homo sapiens, UniProt P63096); assay: Binding affinity to N-terminal 6His-tagged GDP-bound Galphai1 (unknown origin) expressed in Escherichia coli BL21 (DE3) assessed as dissociation constant by SPR analysis
T1 sequence (P63096 whole entry): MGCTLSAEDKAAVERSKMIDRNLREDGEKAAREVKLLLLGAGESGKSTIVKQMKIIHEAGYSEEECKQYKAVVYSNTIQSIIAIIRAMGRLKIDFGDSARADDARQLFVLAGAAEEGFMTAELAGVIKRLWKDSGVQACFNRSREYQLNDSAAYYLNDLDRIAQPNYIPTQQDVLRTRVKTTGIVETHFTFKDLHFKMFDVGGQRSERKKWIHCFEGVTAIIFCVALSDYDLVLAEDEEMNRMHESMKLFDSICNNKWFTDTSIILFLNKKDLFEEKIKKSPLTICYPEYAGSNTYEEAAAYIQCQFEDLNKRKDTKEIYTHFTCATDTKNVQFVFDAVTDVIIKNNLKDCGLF
Procedure, shortened: (§3)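 SPR: Gαi1 loaded with GDP or GMPPNP immobilized on sensor chip by amine coupling; peptides flowed over at varying concentrations; KD determined. Reverse orientation (peptide immobilized, protein flowed) also run.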

HeLa [6] = assay: Modulation of Galphai in forskolin-stimulated human HeLa cells assessed as adenylyl cyclase mediated decrease in cAMP level at 2.5 to 10 uM incubated for 30 mins by BRET analysis relative to control; type: cell-based; conditions: dose 2.5-10 µM; procedure, shortened: as §2
NG108-15 [7] = assay: Modulation of Galphai in forskolin-stimulated NG108-15 cell membrane expressing human beta2-AR co-expressing […] receptor assessed as increase in cAMP level at 10 uM relative to control; type: cell membranes; procedure, shortened: as §1
[8] = molecular target: T1, Guanine nucleotide-binding protein G(i) subunit alpha-1; assay: Binding affinity to N-terminal 6His-tagged GMPPNP-bound Galphai1 (unknown origin) expressed in Escherichia coli BL21 (DE3) assessed as dissociation constant by SPR analysis; procedure, shortened: as §3
HeLa [9] = assay: Modulation of Galphai in isoproterenol-stimulated human HeLa cells assessed as effect on cAMP level at 2.5 to 5 uM incubated for 30 mins by BRET analysis relative to control; type: cell-based; conditions: dose 2.5-5 µM
Procedure, shortened: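 CAMYEL BRET in HeLa cells transfected with β2-AR plus modified CAMYEL; peptide (10, 5, 2.5 μM final) 30 min RT in pH 8.0 assay buffer; IBMX 100 μM + CTZ 10 μM, 7 min read; isoproterenol added, BRET 15 min; AUC normalized to untreated; triplicates.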

HeLa [10] = assay: Modulation of Galphai in human HeLa cells assessed as hetero-trimer reassociation by measuring effect on phosphorylated Akt level at 2.5 uM incubated for 30 mins by immunoblotting analysis; type: cell-based
HeLa [11] = assay: Modulation of Galphai in human HeLa cells assessed as hetero-trimer reassociation by measuring effect on total Akt level at 2.5 uM incubated for 30 mins by immunoblotting analysis; type: cell-based
HeLa [12] = assay: Modulation of Galphai in human HeLa cells assessed as hetero-trimer reassociation by measuring decrease in free Galphai monomer level at 2.5 uM incubated for 30 mins by BRET analysis; type: cell-based; conditions: filed as modulator
Procedure, shortened: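 Gβγ release BRET: HeLa cells transfected with Venus-Gβ, Gγ and Rluc8-Gαi (500 ng each); peptide 2.5 μM 30 min RT; CTZ 10 μM added; BRET ratio from emission scan, AUC normalized to no-peptide; n = 3, S.E.M.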

HeLa [13] = assay: Modulation of Galphai in human HeLa cells assessed as hetero-trimer reassociation by measuring effect on total ERK level at 2.5 uM incubated for 30 mins by immunoblotting analysis; type: cell-based
[14] = Modulation of Galphai in human HeLa cells assessed as increase in cAMP level incubated for 30 mins followed by forskolin stimulation measured after 30 mins by TR-FRET analysis; type: cell-based; conditions: 0.5 h
Procedure, shortened: (§4)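 Endpoint intracellular cAMP by TR-FRET (LANCE Ultra cAMP kit) in HeLa cells incubated with a range of peptide concentrations, then Fsk-stimulated or unstimulated; cAMP quantified against a cAMP standard curve.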

[15] = Stability in human plasma at 1 mM measured upto 180 mins by HPLC analysis; type: ADME, cell-free; conditions: 3 h, 1000 µM
HeLa [16] = assay: Modulation of Galphai in human HeLa cells assessed as hetero-trimer reassociation by measuring decrease in free G-beta/gamma dimer level at 2.5 uM incubated for 30 mins by BRET analysis; type: cell-based; conditions: filed as modulator
Procedure, shortened: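 Free Gβγ BRET using Rluc-fused GRK3ct as biosensor in HeLa cells; 30 min incubation with 2.5 μM peptide or none; BRET signal normalized to untreated; n = 3, S.E.M., one-way ANOVA.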

HeLa [17] = assay: Modulation of Galphai in human HeLa cells assessed as increase in cAMP level at 2.5 uM incubated for 30 mins followed by forskolin stimulation measured after 30 mins by TR-FRET analysis relative to control; type: cell-based; conditions: filed as modulator, time 60.0 min; procedure, shortened: as §4
HeLa [18] = assay: Modulation of Galphai in human HeLa cells assessed as hetero-trimer reassociation by measuring effect on phosphorylated ERK level at 2.5 uM incubated for 30 mins by immunoblotting analysis; type: cell-based

- Activity (NG108-15 [1]): inactive
- Activity (NG108-15 [4]): inactive
- Activity [5]: inactive
- Activity (NG108-15 [7]): inactive
SMILES: CC[C@H](C)[C@@H]1NC(=O)c2cc3cc(c2)C(=O)NC[C@@H](C(=O)N[C@@H](CCCCN)C(N)=O)NC(=O)[C@H](Cc2c[nH]c4ccccc24)NC(=O)[C@@H](Cc2ccc4ccccc4c2)NC(=O)[C@@H](C(C)C)NC(=O)[C@H](CCCNC3=O)NC(=O)[C@@H](CC(N)=O)NC(=O)[C@@H](CC(C)C)NC1=O
- Activity (HeLa [2]): Non-Toxic
- Activity (HeLa [3]): inactive
- Activity (HeLa [6]): inactive

- Activity (NG108-15 [1]; filed as modulator): 40%
- pKd [8]: 6.15
- pKd [5]: 5.30
SMILES: NCCCC[C@H](NC(=O)[C@@H]1CNC(=O)c2cc3cc(c2)C(=O)N[C@H](Cc2cccc4ccccc24)C(=O)N[C@H](Cc2ccccc2)C(=O)N2CCC[C@@H]2C(=O)N[C@@H](CCCNC3=O)C(=O)N2CCC[C@@H]2C(=O)N[C@H](CCCCN)C(=O)N2CCC[C@@H]2C(=O)N[C@@H](Cc2ccc(O)cc2)C(=O)N1)C(N)=O
- Activity (HeLa [2]): Non-Toxic
- Activity (HeLa [6]; filed as modulator): Active
- Activity (HeLa [9]): inactive

- pIC50 [14]: 5.16
- Stability [15]: Stable
- Activity (NG108-15 [4]; in the assay text read “delta-opioid receptor” for “mu-opioid receptor”): 30%
- pKd [5]: 4.59
- Activity (NG108-15 [7]): 30%
SMILES: CC[C@H](C)[C@@H]1NC(=O)[C@@H](Cc2cccc3ccccc23)NC(=O)c2cc3cc(c2)C(=O)NC[C@@H](C(=O)N[C@@H](CCCCN)C(N)=O)NC(=O)[C@@H](C)NC(=O)[C@@H](Cc2ccccc2)NC(=O)[C@H](CCCNC(=N)N)NC(=O)[C@H](C)NC(=O)[C@@H](CCCNC3=O)NC(=O)[C@@H](C(C)C)NC(=O)[C@@H](Cc2ccccc2)NC1=O
- Activity (HeLa [10]): inactive
- Activity (HeLa [11]): inactive
- Activity (HeLa [2]): Non-Toxic
- Activity (HeLa [3]): 10%
- Activity (HeLa [12]): Active
- Activity (HeLa [13]): inactive
- Activity (HeLa [16]): Active
- Activity (HeLa [17]): Active
- Activity (HeLa [18]): inactive
- Activity (HeLa [9]): inactive

- pKd [5]: 4.61
SMILES: N=C(N)NCCC[C@@H]1NC(=O)CNC(=O)[C@H](CO)NC(=O)c2cc3cc(c2)C(=O)NC[C@@H](C(=O)N[C@@H](CCCCN)C(N)=O)NC(=O)[C@@H](Cc2cccc4ccccc24)NC(=O)[C@H](Cc2ccc(O)cc2)NC(=O)[C@@H](CCCCN)NC(=O)[C@@H](Cc2cccc4ccccc24)NC(=O)[C@H](CCCNC3=O)NC1=O
- Activity (HeLa [2]): Non-Toxic
- Activity (HeLa [6]; filed as modulator): Active
